Consider nine compounds from ChEMBL document CHEMBL4041498, “Antibacterial and Cytotoxic Actinomycins Y6-Y9 and Zp from Streptomyces sp. Strain Gö-GS12” (J Nat Prod, 2016).

In brackets after ≈: the same amount, converted by molar mass. Numbered stars: 1 amine (or outer) side, 2 acyl side, 3 side chain; on linkers, the order of the positions; unused ones are H or OH. Bridge positions count the residues as written; N and C are the ends. Square brackets hold non-standard residues; d marks the D form. Peptide text beside a SMILES is read from it. I, II: the chains in the order shown. Actinocin(1to9) = Cc1c2oc3c(C)ccc(C(=O)[*:2])c3nc-2c(C(=O)[*:1])c(N)c1=O; Actinocin(9to1) = Cc1c2oc3c(C)ccc(C(=O)[*:1])c3nc-2c(C(=O)[*:2])c(N)c1=O; Pro(3S-OH,5S-Me) = C[C@H]1C[C@H](O)[C@@H](C(=O)O)N1; X2 = O=C([C@@H](N[*:1])[C@@H](CCl)O[*:3])[*:2]; X1 = O=C([C@@H](N[*:1])[C@@H](CO)O[*:3])[*:2]; Pro(5S-Me) = C[C@H]1CC[C@@H](C(=O)O)N1; Pro(4-oxo) = O=C1CN[C@H](C(=O)O)C1; NMeV = CN[C@H](C(=O)O)C(C)C; NMeA = CN[C@@H](C)C(=O)O; Sar = CNCC(=O)O

One experiment concerns Micrococcus luteus. The experiment is described as follows: Antibacterial activity against Micrococcus luteus ATCC 15307 after incubated for 16 to 48 hrs at 28 to 37 degC by spectrofluorometric method. Type of experiment: functional. The method in brief:
(§1)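 Overnight cultures (16 h, 37 °C, 250 rpm) were grown in tryptic soy broth (S. aureus, M. luteus), LB (B. subtilis, E. coli), nutrient broth (S. enterica), Middlebrook 7H9 + OADC (M. aurum) or YAPD (S. cerevisiae). They were diluted to OD600 ~0.1 and exposed to serial dilutions from a final maximum of ~10 μg/mL, then shaken at 160 rpm. OD600 was normalized to DMSO control, and MIC was taken as the lowest concentration inhibiting growth.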

A further experiment deals with Bacillus spizizenii. The experiment is described as follows: Antibacterial activity against Bacillus subtilis ATCC 6633 after incubated for 16 to 48 hrs at 28 to 37 degC by spectrofluorometric method. Type of experiment: functional. The method in brief: as §1
A further experiment deals with Mycolicibacterium aurum. The experiment is described as follows: Antibacterial activity against Mycobacterium aurum ATCC 23366 after incubated for 16 to 48 hrs at 28 to 37 degC […]. Type of experiment: functional.
The nature of experiment [1]: Antibacterial activity against Salmonella enterica ATCC 10708 after incubated for 16 to 48 hrs at 28 to 37 degC by spectrofluorometric method. It counts as functional. The method in brief:
as §1

A further experiment relates to Staphylococcus aureus. The experiment is described as follows: Antibacterial activity against Staphylococcus aureus ATCC 6538 after incubated for 16 to 48 hrs at 28 to 37 degC by spectrofluorometric method. It counts as functional. The method in brief: as §1
The subject of another experiment is Saccharomyces cerevisiae. As to the kind of experiment: Antifungal activity against Saccharomyces cerevisiae ATCC 204508 after incubated for 16 to 48 hrs at 28 to 37 degC by spectrofluorometric method. Type of experiment: functional.
The next experiment relates to Escherichia coli. As to the kind of experiment: Antibacterial activity against Escherichia coli ATCC 12435 after incubated for 16 to 48 hrs at 28 to 37 degC by spectrofluorometric method. It counts as functional. The method in brief:
as §1

Another experiment deals with PC-3. The experiment is described as follows: Cytotoxicity against human PC3 cells assessed as reduction in cell viability after 48 hrs by alamar blue assay. Type of experiment: functional, cell-based. The settings on record: PC-3, 48 h. The method in brief:
(§2)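 A549 cells were grown in DMEM/F-12 Kaighn's and PC3 cells in MEM/EBSS, both with 10% heat-inactivated FBS, penicillin/streptomycin and 2 mM L-glutamine. Cells were seeded at 5 × 10^3 per well, attached 24 h at 37 °C in 5% CO2, then exposed for 2 days. Values are % of untreated control from three independent experiments.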

The next experiment relates to A549. The experiment is described as follows: Cytotoxicity against human A549 cells assessed as reduction in cell viability after 48 hrs by alamar blue assay. Type of experiment: functional, cell-based. Conditions: A549, 48 h. The method in brief:
as §2
(In general: Alamar Blue is a resazurin reagent that responds to reducing activity.)

As usually defined, the MIC is the lowest concentration found to suppress growth. The low end stands for greater potency, the high end for weaker potency. For `Cc1c2oc3c(C)ccc(C(=O)N[C@@H]4C(=O)N[C@H](C(C)C)C(=O)N5[C@H](C(=O)N(C)CC(=O)N(C)[C@@H](C(C)C)C(=O)O[C@@H]4C)[C@@H](O)C[C@@H]5C)c3nc-2c(C(=O)OC[C@H](O)[C@@H]2NC(=O)[C@H](C)N(C)C(=O)CN(C)C(=O)[C@@H]3CC(=O)CN3C(=O)[C@@H](C(C)C)NC2=O)c(N)c1=O`, the MIC is 4.67 µg/mL (≈ 3.63 µM) against Micrococcus luteus; over 9.33 µg/mL with Bacillus spizizenii; over 9.33 µg/mL against Mycolicibacterium aurum; over 9.33 µg/mL in experiment [1]; over 9.33 µg/mL in the experiment with Staphylococcus aureus; over 9.33 µg/mL in the experiment with Saccharomyces cerevisiae. For the same compound, in the experiment on Escherichia coli, the MIC is over 9.33 µg/mL.
Broadly, the EC50 is the concentration giving half of the maximal effect. `Cc1c2oc3c(C)ccc(C(=O)N[C@@H]4C(=O)N[C@H](C(C)C)C(=O)N5[C@H](C(=O)N(C)CC(=O)N(C)[C@@H](C(C)C)C(=O)O[C@@H]4C)[C@@H](O)C[C@@H]5C)c3nc-2c2c(c1=O)N[C@H]([C@@H]1NC(=O)[C@H](C)N(C)C(=O)CN(C)C(=O)[C@@H]3CC(=O)CN3C(=O)[C@@H](C(C)C)NC1=O)COC2=O`: the figures for the EC50 with PC-3 and in the experiment with A549 were 0.0767 µM and 0.0715 µM, respectively. Also, the minimum inhibitory concentration (MIC) against Micrococcus luteus is 0.59 µg/mL (≈ 0.465 µM); with Bacillus spizizenii, 0.59 µg/mL (≈ 0.465 µM); against Mycolicibacterium aurum it was 0.95 µg/mL (≈ 0.748 µM); in experiment [1], over 9.46 µg/mL; in the experiment on Staphylococcus aureus, 2.37 µg/mL (≈ 1.87 µM); against Saccharomyces cerevisiae, 9.46 µg/mL (≈ 7.45 µM). In the experiment with Escherichia coli, this compound registered a minimal inhibitory concentration (MIC) of over 9.46 µg/mL.
Take `Cc1c2oc3c(C)ccc(C(=O)N[C@@H]4C(=O)N[C@H](C(C)C)C(=O)N5[C@H](C(=O)N(C)CC(=O)N(C)[C@@H](C(C)C)C(=O)O[C@@H]4C)[C@@H](O)C[C@@H]5C)c3nc-2c(C(=O)OC[C@H](O)[C@@H]2NC(=O)[C@H](C)N(C)C(=O)CN(C)C(=O)[C@@H]3C[C@@H](O)CN3C(=O)[C@@H](C(C)C)NC2=O)c(N)c1=O`: the MIC against Micrococcus luteus was 4.66 µg/mL (≈ 3.61 µM); in the experiment with Bacillus spizizenii, over 9.32 µg/mL; against Mycolicibacterium aurum it was over 9.32 µg/mL; in [1], over 9.32 µg/mL; in the experiment on Staphylococcus aureus it was over 9.32 µg/mL; against Saccharomyces cerevisiae, over 9.32 µg/mL. Also, the MIC against Escherichia coli was over 9.32 µg/mL.
`Cc1c2oc3c(C)ccc(C(=O)N[C@@H]4C(=O)N[C@H](C(C)C)C(=O)N5[C@H](C(=O)N(C)CC(=O)N(C)[C@@H](C(C)C)C(=O)O[C@@H]4C)[C@@H](O)C[C@@H]5C)c3nc-2c(C(=O)N[C@@H]2C(=O)N[C@H](C(C)C)C(=O)N3CC(=O)C[C@H]3C(=O)N(C)CC(=O)N(C)[C@@H](C)C(=O)O[C@@H]2C)c(N)c1=O` (I: T[dV][Pro(4-oxo)][Sar][NMeA] / II: T[dV][Pro(3S-OH,5S-Me)][Sar][NMeV]; ester I:1-I:C, II:1-II:C; linker I:N-II:N via Actinocin(1to9)): the MIC in experiment [1] was over 9.45 µg/mL.
Consider `Cc1c2oc3c(C)ccc(C(=O)N[C@@H]4C(=O)N[C@H](C(C)C)C(=O)N5[C@@H](C)CC[C@H]5C(=O)N(C)CC(=O)N(C)[C@@H](C(C)C)C(=O)O[C@@H]4C)c3nc-2c(C(=O)N[C@@H]2C(=O)N[C@H](C(C)C)C(=O)N3CC(=O)C[C@H]3C(=O)N(C)CC(=O)N(C)[C@@H](C)C(=O)O[C@@H]2C)c(N)c1=O` (I: T[dV][Pro(4-oxo)][Sar][NMeA] / II: T[dV][Pro(5S-Me)][Sar][NMeV]; ester I:1-I:C, II:1-II:C; linker I:N-II:N via Actinocin(1to9)), for which the MIC with Micrococcus luteus is 0.003 µg/mL (≈ 0.00239 µM); in experiment [1], over 9.57 µg/mL.
As for `Cc1c2oc3c(C)ccc(C(=O)N[C@@H]4C(=O)N[C@H](C(C)C)C(=O)N5[C@@H](C)CC[C@H]5C(=O)N(C)CC(=O)N(C)[C@@H](C(C)C)C(=O)O[C@@H]4C)c3nc-2c(C(=O)N[C@@H]2C(=O)N[C@H](C(C)C)C(=O)N3[C@@H](C)CC[C@H]3C(=O)N(C)CC(=O)N(C)[C@@H](C(C)C)C(=O)O[C@@H]2C)c(N)c1=O` (I: T[dV][Pro(5S-Me)][Sar][NMeV] / II: T[dV][Pro(5S-Me)][Sar][NMeV]; ester I:1-I:C, II:1-II:C; linker I:N-II:N via Actinocin(9to1)), the MIC with Bacillus spizizenii was 0.006 µg/mL (≈ 0.00467 µM); in [1] it was over 9.36 µg/mL.
Turning to `Cc1c2oc3c(C)ccc(C(=O)N[C@@H]4C(=O)N[C@H](C(C)C)C(=O)N5[C@H](C(=O)N(C)CC(=O)N(C)[C@@H](C(C)C)C(=O)O[C@@H]4C)[C@@H](O)C[C@@H]5C)c3nc-2c(C(=O)N[C@@H]2C(=O)N[C@H](C(C)C)C(=O)N3CC(=O)C[C@H]3C(=O)N(C)CC(=O)N(C)[C@@H](C)C(=O)O[C@@H]2CO)c(N)c1=O` (I: [X1][dV][Pro(4-oxo)][Sar][NMeA] / II: T[dV][Pro(3S-OH,5S-Me)][Sar][NMeV]; ester I:1-I:C, II:1-II:C; linker I:N-II:N via Actinocin(1to9)), the values for the minimum inhibitory concentration (MIC) (with Micrococcus luteus; in experiment [1]) were 0.12 µg/mL (≈ 0.0932 µM) and over 9.33 µg/mL, respectively.
Turning to `Cc1c2oc3c(C)ccc(C(=O)N[C@@H]4C(=O)N[C@H](C(C)C)C(=O)N5[C@H](C(=O)N(C)CC(=O)N(C)[C@@H](C(C)C)C(=O)O[C@@H]4C)[C@@H](O)C[C@@H]5C)c3nc-2c(C(=O)N[C@@H]2C(=O)N[C@H](C(C)C)C(=O)N3CC(=O)C[C@H]3C(=O)N(C)CC(=O)N(C)[C@@H](C)C(=O)O[C@@H]2CCl)c(N)c1=O` (I: [X2][dV][Pro(4-oxo)][Sar][NMeA] / II: T[dV][Pro(3S-OH,5S-Me)][Sar][NMeV]; ester I:1-I:C, II:1-II:C; linker I:N-II:N via Actinocin(1to9)), in [1], the MIC is over 9.2 µg/mL.
Consider `Cc1c2oc3c(C)ccc(C(=O)N[C@@H]4C(=O)N[C@H](C(C)C)C(=O)N5CCC[C@H]5C(=O)N(C)CC(=O)N(C)[C@@H](C(C)C)C(=O)O[C@@H]4C)c3nc-2c(C(=O)N[C@@H]2C(=O)N[C@H](C(C)C)C(=O)N3CCC[C@H]3C(=O)N(C)CC(=O)N(C)[C@@H](C(C)C)C(=O)O[C@@H]2C)c(N)c1=O` [DACTINOMYCIN] (I: T[dV]P[Sar][NMeV] / II: T[dV]P[Sar][NMeV]; ester I:1-I:C, II:1-II:C; linker I:N-II:N via Actinocin(1to9)), for which the minimal inhibitory concentration (MIC) against Micrococcus luteus came to 0.003 µg/mL (≈ 0.00239 µM); in the experiment with Bacillus spizizenii, 0.002 µg/mL (≈ 0.00159 µM); with Mycolicibacterium aurum it was 0.6 µg/mL (≈ 0.478 µM); in experiment [1] it was 9.57 µg/mL (≈ 7.62 µM); in the experiment with Staphylococcus aureus it was 0.006 µg/mL (≈ 0.00478 µM); in the experiment on Saccharomyces cerevisiae it was 4.79 µg/mL (≈ 3.82 µM).
